The record followed here is ChEMBL document CHEMBL1139758, “Second generation of alpha-tocopherol analogs-nitric oxide donors: Synthesis, physicochemical, and biological characterization” (Bioorg Med Chem, 2007).

In assay [1] the test system is Aorta. The assay is described as follows: Vasodilation of noradrenaline-induced contraction of Wistar Kyoto rat thoracic aorta at 10 uM. The class given is functional. In a few lines: (§1)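 Thoracic aorta rings (4 mm) from heparinized, pentobarbital-anaesthetized (40 mg/kg ip) Wistar Kyoto rats (250–300 g). Compounds added in DMSO to the organ bath once contraction reached a plateau; α-tocopherol, Trolox and vehicle served as controls. Where used, ODQ (1 µM) was added at least 10 min before the compound.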

Assay [2] relates to Aorta. Put plainly: Vasodilation of noradrenaline-induced contraction of Wistar Kyoto rat thoracic aorta at 20 uM. The class given is functional. The method in brief:
as §1

The test system of assay [3] is THP-1. Put plainly: Cytotoxicity against human THP1 cells by MTT assay. The format is functional, cell-based. The method in brief:
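Phorbol ester (100 ng/mL)-differentiated THP-1 cells, seeded 1 × 10^5/well in RPMI with fetal serum, attached 48 h at 37 °C in 5% CO2, then exposed 24 h to compounds at 1–500 µM. MTT added to 0.2 mg/mL for 3 h at 37 °C, formazan dissolved in DMSO, A560 read. IC50 is the concentration halving control absorbance; mean of at least three determinations.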
(In general: Tetrazolium dyes change colour on reduction, which living cells bring about.)

For assay [4], the system named is J774. The assay is described as follows: Cytotoxicity against mouse J774 cells by MTT assay. The class given is cell-based. In a few lines: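 J774.1 macrophages, kept in DMEM with 10% heat-inactivated FCS, seeded 1 × 10^5/well in RPMI with fetal serum and left to attach 48 h (37 °C, 5% CO2). Compounds at 1–500 µM for 24 h. Viability by MTT reduction (0.2 mg/mL, 3 h, 37 °C), formazan in DMSO, A560.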

pIC50: −log10 of the molar value.

`Cc1c(C)c2c(c(C)c1OCc1c(S(=O)(=O)c3ccccc3)no[n+]1[O-])CCC(C)(CCCC(C)CCCC(C)CCCC(C)C)O2` (stereo not given): the Activity in assay [1] was 15%.
In assay [2], `CC(=O)Oc1c(C)c(C)c2c(c1C)CCC(C)(CCCC(C)CCCC(C)CCCC(C)C)O2` (stereo not drawn) [alpha-TOCHOPHERYL ACETATE] yielded an Activity of 0%.
One may read the pIC50 as the negative decadic logarithm of the IC50, by convention in mol/L. A low value points to a large IC50. Regarding `Cc1c(C)c2c(c(C)c1O)CC[C@@](C)(CCC[C@H](C)CCC[C@H](C)CCCC(C)C)O2` [ALPHA-TOCOPHEROL], the pIC50 in assay [3] and in assay [4] was under 3.30 throughout.
The compound `CC(=O)Oc1c(C)c(C)c2c(c1C)CCC(C)(C(=O)O)O2` (stereo not given) returned an Activity in assay [2] of 0%.
